The values that follow come from paper PMC3946399 (Molecular pharmaceutics, 2013).

The test system of data set [1] is SERCA. The experiment in a line: Evaluation of synergy in SERCA ATPase assay. In kind it is biochemical, rabbit.
In data set [2] the test system is HL60/MX2 cells. In kind it is cell-based. The settings on record: ratio of IC50 in HL60 and HL60/MX2.
Data set [3] has as its target SERCA. The note with it: cited from earlier work.
Data set [4] has as its system HL60/MX2 cells. The experiment in a line: cells. In kind it is cell-based.
In the next data set the target is SERCA1a (Oryctolagus cuniculus, UniProt P04191). In kind it is biochemical, rabbit. The settings on record: for pKATP(reg) / pKATP(cat): pCa 5.4; for pKATP(reg): control 3.30 ± 0.08; for pKATP(cat): control 4.99 ± 0.07. The gist of the method:
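Ca2+-dependent ATPase activity was measured in light SR vesicles from fast-twitch skeletal muscle of New Zealand white rabbits, using an NADH-linked coupled assay. Buffer was 5 mM MgCl2, 100 mM KCl, 1 mM EGTA (free Ca2+ set by EGTA buffering), 0.4 mM NADH, 10 IU/mL LDH, 10 IU/mL PK, 7 ug/mL A23187, 50 mM MOPS pH 7.0. Compounds were added in 1% DMSO final. Runs were at 37 °C in duplicate or triplicate, and rates were taken from A340 decay.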

The mark [5] stands for this setting: in combination with (−)-CXL017 at fixed molar ratio, CI<0.9 synergy.

SMILES strings stand for the structures. Like-named read-outs stand apart in the source and are kept apart here. Bounds are passed on as bounds.

Chain of SERCA1a (P04191 1-994 isoform P04191-2): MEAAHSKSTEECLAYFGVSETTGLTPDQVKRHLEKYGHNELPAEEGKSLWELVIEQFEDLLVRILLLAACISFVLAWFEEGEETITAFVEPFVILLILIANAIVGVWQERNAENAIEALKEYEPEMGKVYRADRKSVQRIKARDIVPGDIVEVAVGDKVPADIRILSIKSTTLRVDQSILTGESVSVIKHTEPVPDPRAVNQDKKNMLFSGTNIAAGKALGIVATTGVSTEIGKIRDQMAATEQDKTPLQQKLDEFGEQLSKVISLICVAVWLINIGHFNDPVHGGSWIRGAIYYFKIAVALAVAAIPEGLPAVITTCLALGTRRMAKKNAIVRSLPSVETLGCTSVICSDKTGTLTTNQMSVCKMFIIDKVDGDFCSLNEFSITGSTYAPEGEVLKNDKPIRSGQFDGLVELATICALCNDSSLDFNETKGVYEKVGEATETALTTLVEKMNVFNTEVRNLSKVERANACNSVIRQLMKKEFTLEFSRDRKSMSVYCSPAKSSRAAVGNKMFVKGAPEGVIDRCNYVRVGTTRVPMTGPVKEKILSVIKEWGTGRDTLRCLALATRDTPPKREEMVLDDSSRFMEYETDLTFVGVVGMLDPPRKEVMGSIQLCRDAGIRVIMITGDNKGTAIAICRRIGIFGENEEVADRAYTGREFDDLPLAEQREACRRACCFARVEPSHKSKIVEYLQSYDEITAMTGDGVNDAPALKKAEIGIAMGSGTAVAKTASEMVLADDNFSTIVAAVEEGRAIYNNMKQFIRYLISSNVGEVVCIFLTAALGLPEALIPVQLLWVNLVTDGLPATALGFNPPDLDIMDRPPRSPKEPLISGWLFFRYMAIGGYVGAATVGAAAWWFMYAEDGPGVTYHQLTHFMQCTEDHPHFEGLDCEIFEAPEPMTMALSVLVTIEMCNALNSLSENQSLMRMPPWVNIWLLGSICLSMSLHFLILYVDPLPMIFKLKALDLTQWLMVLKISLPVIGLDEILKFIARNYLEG

Turning to `CC(C)(C)c1cc(O)c(C(C)(C)C)cc1O` [BHQ, 2,5-di-tert-butylhydroquinone], in the data set on SERCA [1] (setting [5]), the “combination index (CI)” value is listed as 0.15–0.25. Besides, the “selectivity for resistant cell line (HL60/MX2 over HL60)” value (“selectivity for resistant cell line” for short) in the data set on HL60/MX2 cells [2] worked out at 7.7 fold. Also, the dissociation constant entry at SERCA [3] was “submicromolar”.

Consider `CCOC(=O)CC1C(C(=O)OCC)=C(N)Oc2ccc(-c3cc(OC)cc(OC)c3)cc21` (single isomer, unassigned; (-)) [(−)-CXL017], for which the “combination index (CI)” value in the data set with SERCA [1] ((−)-CXL017 with each of the known SERCA inhibitors (TG, CPA, BHQ)) is reported as less than 0.9. This compound registered a cell viability with HL60/MX2 cells [4] (6.25 µM) of 47%.

Take `C/C=C(/C)C(=O)O[C@H]1C(C)=C2[C@H]([C@@H]1OC(=O)CCCCCCC)[C@@](C)(OC(C)=O)C[C@H](OC(=O)CCC)[C@@]1(O)[C@H]2OC(=O)[C@@]1(C)O` [TG, thapsigargin]: the “combination index (CI)” value with SERCA [1] (setting [5]) is 0.4–0.65. For the same compound, the “selectivity for resistant cell line” value in the data set on HL60/MX2 cells [2] is given as 400 fold. Further, the viability at 0.009375 µM with HL60/MX2 cells [4] (Homo sapiens, HL60/MX2, read-out: cell viability) stood at 43%. In addition, the dissociation constant entry at SERCA [3] was “submicromolar”.

Take `CC(=O)C1=C(O)[C@@H]2[C@H]3c4c[nH]c5cccc(c45)C[C@H]3C(C)(C)N2C1=O` [CPA, cyclopiazonic acid]: the “combination index (CI)” value with SERCA [1] (setting [5]) was 0.35–0.45. Moreover, in the data set on HL60/MX2 cells [2], the “selectivity for resistant cell line” value is 17 fold. Moreover, the dissociation constant entry on SERCA [3] is recorded as “submicromolar”.

Turning to `CCOC(=O)CC1C(C(=O)OCC)=C(N)Oc2ccc(-c3cc(OC)cc(OC)c3)cc21` (stereo not shown) [CXL017, Ethyl 2-amino-6-(3,5-dimethoxyphenyl)-4-(2-ethoxy-2-oxoethyl)-4H-chromene-3-carboxylate], the IC50 against SERCA1a was determined as 25 ± 1 µM. The “pKATP(reg)” value at SERCA1a (10 μM CXL017, varied ATP) is listed as 2.96 ± 0.07; at SERCA1a (30 μM CXL017, varied ATP) it was 2.6 ± 0.1. The “pKATP(cat)” value on SERCA1a (10 μM CXL017, varied ATP) is on record as 3.92 ± 0.02; at SERCA1a (30 μM CXL017, varied ATP), 3.99 ± 0.02. The “effect on apparent Ca2+ affinity (pKCa)” value at SERCA1a (10 or 30 μM CXL017) is given as “no significant effect”. Moreover, at SERCA1a (10 or 30 μM CXL017, varied ATP, two-site model), the “change in Vmax at catalytic and regulatory ATP sites” value is “no significant change”.

A word on the cell viability: it is the share of living cells, or the viability signal relative to a control. In general, viability refers to the share of living cells, or the viability signal relative to a control. The IC50 is the midpoint of a concentration-inhibition curve.
